# Source: PubChem BioAssay (several laboratories)
# Scp1 inh – Scp-1 (human) phosphatase inhibition; Q9GZU7; Recombinant Scp1, phosphopeptide, malachite green phosphate absorbance; inhibition, % at 20 µM; 340,000 tested, 0.88% active;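 active = inhibition above about 50% at 20 µM, limit read from the data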
#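 Material: truncated SCP-1 phosphatase (76-261aa) / Buffer or medium: 50 mM Tris acetate pH 5.5, 0.005% Tween-20, 10 mM MgCl2 / Compound dosing: one concentration, 20 µM, with 1.0% DMSO / Incubation: 45 min room-temperature reaction, 5 min colour, 30 min stabiliser / Detection: colorimetric free-phosphate detection, absorbance 630 nm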
# STEP inh – blocks human striatal-enriched tyrosine phosphatase. P54829. recombinant STEP, OMFP fluorogenic substrate, fluorescence. inhibition, % at 20 µM. 360,000 tested, 0.25% active. AID 588621;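 active = inhibition at 20 µM, scaled per plate between control wells, above about 37%, limit read from the data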
#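 System: isolated STEP enzyme; schedule: 20 min enzyme reaction at room temperature, protected from light; medium: Bis-Tris buffer pH 6.0, 2.5 mM DTT, 0.005% Tween 20; signal: fluorescence, 480/540 nm; dosing: single compound dose of 20 µM, 1% DMSO final; also added: OMFP substrate, 25 µM final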
# LMPTP inh – blocks human LMPTP phosphatase; P24666; recombinant LMPTP-A, OMFP fluorogenic substrate, fluorescence intensity; inhibition, % at 20 µM; 360,000 tested, 0.22% active; AID 651560;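 active = compounds that cut the enzyme signal by at least half of the control window in the single-dose screen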
#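 Test system – LMPTP-A enzyme · Amount – LMPTP-A at 0.625 nM final in the reaction · Buffer or medium – Bis-Tris pH 6.0, DTT, detergent · Reagent – OMFP 400 µM · Doses – single 20 µM dose · Schedule – reaction 50 min, room temperature, dark · Detection – fluorescence intensity of OMFP turnover product · Evaluation – percent inhibition versus substrate-only and uninhibited controls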
# GRK2 inh – blocks RNA aptamer binding to human GRK2; P25098; bead flow cytometry, FAM-aptamer displacement from GRK2; inhibition of aptamer binding, % at 10 µM; 330,000 tested, 0.59% active; AID 488847;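 active = inhibition of aptamer binding above 40%, roughly 3 SD of noise, on plates passing a quality check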;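 note: median bead fluorescence of bound FAM aptamer so fluorescent compounds give negative values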
# Target sequence (P25098 whole entry, looked up): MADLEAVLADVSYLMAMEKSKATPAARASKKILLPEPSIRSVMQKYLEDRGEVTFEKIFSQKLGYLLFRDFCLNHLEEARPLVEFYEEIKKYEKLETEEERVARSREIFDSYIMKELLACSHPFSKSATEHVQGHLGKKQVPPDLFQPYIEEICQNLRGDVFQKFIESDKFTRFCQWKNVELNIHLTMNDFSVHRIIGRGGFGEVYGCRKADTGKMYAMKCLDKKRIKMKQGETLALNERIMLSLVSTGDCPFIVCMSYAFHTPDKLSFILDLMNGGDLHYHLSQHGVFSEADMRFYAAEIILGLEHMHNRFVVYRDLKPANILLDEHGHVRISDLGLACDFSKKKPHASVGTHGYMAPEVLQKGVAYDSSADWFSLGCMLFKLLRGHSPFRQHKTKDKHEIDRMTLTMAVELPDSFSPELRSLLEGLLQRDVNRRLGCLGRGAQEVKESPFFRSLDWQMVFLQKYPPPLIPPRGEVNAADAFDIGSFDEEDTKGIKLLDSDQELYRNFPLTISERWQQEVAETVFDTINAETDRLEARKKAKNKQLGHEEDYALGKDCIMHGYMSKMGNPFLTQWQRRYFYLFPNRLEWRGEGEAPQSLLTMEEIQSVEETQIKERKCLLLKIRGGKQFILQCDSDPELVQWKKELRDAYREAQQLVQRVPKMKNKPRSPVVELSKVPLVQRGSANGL
# SUMO1 PPI mod – SUMO1-SIM interaction modulation. P63165. inhibition, % at 20 µM. AID 602429. SUMO1 binding to a labelled peptide, TR-FRET, 1 h. 360,000 tested, 0.33% active; in the data active = inhibition above about 37%
# DNMT1 block – inhibitors of human DNMT1; P26358; DNMT1 molecular beacon, Hinp1I cleavage, fluorescence; inhibition (reported as % activation of signal), % at 10 µM; 360,000 tested, 0.83% active; AID 588458; in the data active = inhibition above about 50%
# GRK2 CP1 – human GRK2 inhibition confirmation, cherry pick 1 | shares compounds with GRK2 inh | bead-bound GRK2, FAM-aptamer displacement, flow cytometry | aptamer displacement, % at 10 µM | 2,000 tested, 4% active | AID 504451;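 active = aptamer displacement above 40%, near three times the noise of non-fluorescent compounds, on plates passing quality checks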;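 note: negative values mostly reflect intrinsic compound fluorescence rather than true enhancement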
# Aptamer quench – quenches fluorescent RNA aptamer, GRK2 hit artifact | AID 504521 | shares compounds with GRK2 inh | 110 tested, under 10 active | Fluorescent RNA aptamer beads, quenching, flow cytometry; hits give high values | fluorescence change (kMESF span), kMESF (no concentration beside the values);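 active = compounds whose bead fluorescence drops by more than 37 kMESF across the dose range, marking them as dye quenchers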
# Aptamer quench SP – aptamer fluorescence quenching in GRK2 counter-screen; shares compounds with GRK2 inh; Carboxyfluorescein RNA aptamer on beads, flow cytometry quenching; hits give low values; fluorescence response (% of DMSO), % at 10 µM; 2,000 tested, under 10 active; AID 504580;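 active = compounds that quench the bead-bound fluorescent RNA probe, cutting fluorescence to under half of the solvent control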;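 note: counterscreen run without GRK2 so only probe quenching by compound is measured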
# GRK2 CP2 – human GRK2 inhibition confirmation, cherry pick 2; shares compounds with GRK2 inh; bead-bound GRK2, FAM-aptamer displacement, flow cytometry; inhibition of aptamer binding, % at 10 µM; AID 504782; 360 tested, under 10 active;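 active = inhibition of aptamer binding above 40%, about triple the noise seen with nonglowing compounds, on plates passing quality control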;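 note: negative values mostly come from compounds that fluoresce themselves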
# FAM quench SP – counter-screen for GRK2 binding hits: quenchers of fluorescent RNA aptamer. shares compounds with GRK2 inh. carboxyfluorescein RNA aptamer beads, flow cytometry quenching; hits give low values. fluorescence response vs DMSO, % at 10 µM. 360 tested, under 10 active. AID 588494;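 active = response vs DMSO under 50%, meaning signal dropped by over half, treated as fluorescence quencher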;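 note: labelled aptamer on streptavidin beads without GRK2 as a quench counter-screen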
# Hits are given with their value; . = inactive; / = no result shown. A selection: hits, their analogues and other compounds. The true share with any hit is near 2.1%.
SMILES,Scp1 inh,STEP inh,LMPTP inh,GRK2 inh,SUMO1 PPI mod,DNMT1 block,GRK2 CP1,Aptamer quench SP,GRK2 CP2,FAM quench SP,others
CCn1c(SCC(=O)Nc2ccc(C)cc2)nnc1-c1ccccn1,.,.,.,.,.,.,/,/,/,/,
N#C/C(=C\c1ccc(O)c(O)c1)C(=O)c1ccc(O)c(O)c1,.,.,.,54,.,.,.,.,/,/,
CCOc1ccc(NC(=O)OCCN2CCN(CCc3ccccc3)C(C)C2)cc1 (centres undefined),.,.,.,/,.,.,/,/,/,/,
O=C(COc1ccc(Cl)cc1Cl)N/N=C/c1cccnc1,.,.,.,.,.,.,/,/,/,/,
Cc1nc(CN2CCOCC2)cc(=O)[nH]1,.,.,.,48.0,.,.,.,.,/,/,
CC[n+]1ccccc1/C=C/Nc1ccccc1,.,.,.,.,.,.,/,/,/,/,
COC(=O)c1ccc(CSc2ccccc2NC(=S)Nc2cccc(SC)c2)o1,/,.,.,/,.,.,/,/,/,/,
Cc1ccc(C)c(NC(=O)CSc2n[nH]c(-c3ccccn3)n2)c1,.,.,.,.,.,.,/,/,/,/,
O=C(O)c1cnn(-c2ccccc2)c1-c1ccncc1,.,.,.,.,.,.,/,/,/,/,
O=S(=O)(c1ccccc1F)N1CCc2ccccc2C1,.,.,.,.,.,.,/,/,/,/,
O=C(NC1CCCCC1)c1cc(C2CC2)nn1-c1ccccc1,.,.,.,89.0,.,.,.,.,/,/,
Nc1ccc2nc(-c3ccc(-c4nc5ccc(N)cc5[nH]4)cc3)[nH]c2c1,.,/,/,85,/,/,.,.,/,/,
CCOC(CNc1ncnc2sc(-c3ccccc3)cc12)OCC,.,.,.,48.0,.,.,.,.,/,/,
CCN1C(=O)[C@H]2[C@@H](c3ccc(C)cc3)N[C@]3(CCCN(Cc4ccc(OC)cc4)C3=O)[C@H]2C1=O,/,.,.,/,.,.,/,/,/,/,
CCOC(=O)CC(NC(=O)c1cc2cc(Br)ccc2oc1=O)c1cccc([N+](=O)[O-])c1 (centres undefined),.,.,.,78,.,.,/,/,.,.,
CCOC(=O)C1CCN(C(=O)C(=O)c2cn(CC(=O)N3CCCCCC3)c3ccccc23)CC1,.,.,.,42.0,.,.,/,/,.,.,
COc1ccc(CNC(=O)CN2C(=O)NC(C)(c3ccc(Cl)cc3)C2=O)cc1 (centres undefined),.,.,.,54,.,.,.,.,/,/,
CC(=O)N1CCc2cc(C(=O)CN3CCN(c4ccccc4F)CC3)ccc21,.,.,.,.,.,.,/,/,/,/,
CC1(C)CCCC2(C)C(OCCO)=CC(=O)C=C12 (centres undefined),/,.,.,/,.,.,/,/,/,/,
